Measured values reported in ChEMBL document CHEMBL1140729, “Synthesis and evaluation of 2'-hydroxyethyl trans-apovincaminate derivatives as antioxidant and cognitive enhancer agents” (J Med Chem, 2008).
Activity calls are given as the source filed them. No cut-off for these calls is given here.

How the values were obtained:
Rattus norvegicus [1] = organism: Rattus norvegicus; assay: Inhibition of […] lipid peroxidation in rat brain microsome; assay type: functional
Procedure, shortened: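 Rat brain microsomes (78000 g pellet) in KCl at 0.2 mg protein per ml. Medium: 50 mM Tris-HCl pH 6.8, 0.2 mM FeCl3, 1 mM KH2PO4, 0.5 mM ADP, preincubated 20 min at 37 °C ± compound. LPO started with 0.4 mM NADPH, run 20 min, stopped with TCA/HCl. TBA boiled 10 min, OD read at 535 nm. IC50 obtained by sigmoid fit of 7–9 concentrations, triplicates.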

Brain = assay: Inhibition of Fe2+-induced lipid peroxidation in rat brain homogenate; assay type: functional, tissue-based
Procedure, shortened: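 Whole rat brain homogenized in 9 vol ice-cold Krebs-Ringer/15 mM HEPES pH 7.4 with glucose, used fresh at 10 mg protein/ml. Preincubated with compound 20 min at 37 °C. LPO started with ferrous ammonium sulfate (200 µM Fe²⁺), run 20 min, stopped with TCA/HCl. TBA added to supernatant, boiled 20 min, OD read at 535 nm. IC50 obtained by sigmoid fit of 6–9 concentrations, triplicates.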

Mus musculus [2] = assay: Inhibition of diazepam-induced amnesia in NMRI mouse at 0.1 mg/kg, po by one-trial passive avoidance test; assay type: functional
Procedure, shortened: (§1)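 Male NMRI mice, 25–28 g, 10 per group. Anterograde amnesia induced by diazepam 3 mg/kg i.p. 30 min before the acquisition trial. Test compound given orally (0.1 or 10 mg/kg) 1 h before acquisition. Readout is latency to enter the dark chamber. Percent restoration P% = (T_treated+DIA − T_placebo+DIA)/(T_placebo − T_placebo+DIA) × 100.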

Mus musculus [3] = assay: Inhibition of diazepam-induced amnesia in NMRI mouse at 10 mg/kg, po by one-trial passive avoidance test; assay type: functional; procedure, shortened: as §1
Rattus norvegicus [4] = assay: Protective effect against diazepam-induced learning-deficit in Wistar rat at 5 mg/kg, po by water labyrinth test; assay type: functional
Procedure, shortened: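 Male Wistar rats, 200–220 g, 10 per group. Diazepam 5 mg/kg i.p. in 5% Tween 80, given 30 min before the first swim. Compound given orally at 5 mg/kg 1 h before the first daily trial. Four-day water-labyrinth task with three choice points in water at 24 °C: one pretraining day, then three trials per day. Directional turning errors counted, 12 if the platform was not found in 5 min. Percent restoration calculated; ANOVA with Duncan test.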

Mus musculus [5] = assay: Effect on memory improvement in NMRI mouse at 10 mg/kg by passive avoidance test; assay type: functional, organism-based; design: dose 10 mg/kg; procedure, shortened: as §1

Structure (SMILES)	IC50 (Rattus norvegicus [1])	IC50 (Brain)	inhibition in vivo at 0.1 mg/kg (Mus musculus [2])	inhibition in vivo at 10 mg/kg (Mus musculus [3])	Activity (Rattus norvegicus [4])	Activity (Mus musculus [5])
CCC(=O)OCCOC(=O)C1=C[C@]2(CC)CCCN3CCc4c(n1c1ccccc41)[C@H]32	5 µM	21 µM	16%	4%		
CC[C@@]12C=C(C(=O)OCCOC(=O)c3ccc(Cl)cc3)n3c4c(c5ccccc53)CCN(CCC1)[C@@H]42	2.7 µM	14.6 µM	3%	15%		
CC[C@@]12C=C(C(=O)OCCO)n3c4c(c5ccccc53)CCN(CCC1)[C@H]42	> 30 µM				80.3%	
CC[C@@]12C=C(C(=O)OCCO)n3c4c(c5ccccc53)CCN(CCC1)[C@@H]42	7 µM	13.7 µM	74%	65%	81.1%	Active
CC[C@]12C=C(C(=O)OCCO)n3c4c(c5ccccc53)CCN(CCC1)[C@H]42	9.1 µM	13.6 µM	50%	56%		Active
CC[C@]12C=C(C(=O)OCCOC(=O)c3ccc(Cl)cc3)n3c4c(c5ccccc53)CCN(CCC1)[C@H]42	2.7 µM	15.7 µM				
CC[C@]12C=C(C(=O)O)n3c4c(c5ccccc53)CCN(CCC1)[C@H]42	> 300 µM	258 µM				
O=c1c(O)c(-c2ccc(O)c(O)c2)oc2cc(O)cc(O)c12 [QUERCETIN]	8.5 µM	10.7 µM				
CCOC(=O)C1=C[C@]2(CC)CCCN3CCc4c(n1c1ccccc41)[C@H]32	3.5 µM	14.4 µM				
CC[C@@]12C=C(C(=O)[O-])n3c4c(c5ccccc53)CCN(CCC1)[C@@H]42.[Na+]	> 300 µM	238 µM			71.3%	
CC[C@@]12C=C(C(=O)O)n3c4c(c5ccccc53)CCN(CCC1)[C@H]42					66.7%	
CCC(=O)OCCOC(=O)C1=C[C@@]2(CC)CCCN3CCc4c(n1c1ccccc41)[C@@H]32	4.4 µM	15.8 µM	64%	24%		
CC[C@]12C=C(C(=O)OCCOC(=O)c3ccccc3)n3c4c(c5ccccc53)CCN(CCC1)[C@H]42	3.4 µM	14.8 µM	23%	16%		
CC[C@]12C=C(C(=O)OCCOC(C)=O)n3c4c(c5ccccc53)CCN(CCC1)[C@H]42	3.8 µM	15.2 µM	72%	44%		Active

Further compounds by falling IC50 (Rattus norvegicus [1]), results first:

IC50 (Rattus norvegicus [1])	IC50 (Brain)	Structure (SMILES)	inhibition in vivo at 0.1 mg/kg (Mus musculus [2])	inhibition in vivo at 10 mg/kg (Mus musculus [3])	Activity (Rattus norvegicus [4])	Activity (Mus musculus [5])
273 µM	35.7 µM	Cc1c(C)c2c(c(C)c1O)CCC(C)(CCCC(C)CCCC(C)CCCC(C)C)O2 (racemic) [alpha-TOCHOPHEROL]				
137 µM	209 µM	CCOC(=O)C1=C[C@]2(CC)CCCN3CCc4c(n1c1ccccc41)[C@@H]32 [VINPOCETINE]	0%	100%	56.6%	
3.8 µM	18.2 µM	CC[C@@]12C=C(C(=O)OCCOC(=O)c3ccccc3)n3c4c(c5ccccc53)CCN(CCC1)[C@@H]42	0%	0%		
3.6 µM	9.8 µM	CC[C@@]12C=C(C(=O)OCCOC(C)=O)n3c4c(c5ccccc53)CCN(CCC1)[C@@H]42	79%	100%		Active
3.2 µM	6.2 µM	Cc1cc(C(C)(C)C)c(O)c(C(C)(C)C)c1 [BUTYLATED HYDROXYTOLUENE]				
3 µM	13.4 µM	CCOC(=O)C1=C[C@@]2(CC)CCCN3CCc4c(n1c1ccccc41)[C@@H]32				
1.3 µM	31.5 µM	COC1=C(OC)C(=O)C(CCCCCCCCCCO)=C(C)C1=O [IDEBENONE]				
